# In the library only some 2.2% were active in any assay of this set; here they are far more common.
# IEC-6 tox = cytotoxicity in IEC-6 intestinal epithelial cells, primary screen, cytotoxicity control for KLF5 inhibitor project, cell-based, luminescence. IEC-6 cytotoxicity, luminescence viability. inhibition, % at 5 µM. actives 0.78% (n = 290,000). AID 1825, 2009
# b-catenin transl = modulators of beta-catenin nuclear translocation, primary screen, imaging, HeLa cells, immunofluorescence, high-content. nuclear translocation activity, % at 5 µM. actives 0.3% (n = 190,000). AID 1665, 2009;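 active means nuclear translocation activity above 50% at 5 µM, with a well cell count of 50 or more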;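 further: per-cell ratio of nuclear to cytoplasmic median beta-catenin stain intensity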
#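 Technique: fluorescence imaging of beta-catenin antibody stain plus DAPI / Material: human HeLa cell line / Incubation: compound treatment 24 h, 37°C, 5% CO2 / Read-out basis: % activation of per-cell nuclear versus cytoplasmic median beta-catenin signal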
# BaF3 parental = parental Ba/F3 cell viability inhibition, counter-screen for JAK2V617F inhibitor project, murine pro-B, CellTiter-Glo luminescence | CellTiter-Glo ATP luminescence | inhibition, % at 5.6 µM | actives 1.1% (n = 220,000) | AID 1486, 2009;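 active means inhibition above a per-campaign cutoff, the mean inhibition of all tested compounds plus 3 SD, cut at about 27% in these data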
# Ba/F3 V617F tox = reduced viability of JAK2V617F-dependent Ba/F3 cells, primary screen, JAK2V617F inhibitor project, cell-based, Ba/F3 EpoR-JAK2V617F, luminescence; ATP luminescence; inhibition, % at 5.6 µM; actives 1.1% (n = 220,000); AID 1446, 2008;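 active means inhibition above the campaign mean plus 3 SD over all tested compounds, cut at about 24% in these data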;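 further: cytokine-independent growth of Ba/F3 cells driven by EpoR plus mutant JAK2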
# MT stabilizer = microtubule stabilizers in HeLa cells, primary screen, imaging, high-content imaging; % tubulin-high responders, % at 10 µM; actives 0.83% (n = 200,000); HeLa tubulin immunostaining HCS, 24 h; share of cells brighter than vehicle mean+2SD; AID 2205, 2009;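 active means plate Z-score above 3 for both tubulin-high and condensed-nucleus cell shares, with cell loss under 80%, at 10 µM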;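 further: anti alpha tubulin signal scored within the nucleus-defined area of each cell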
# APP 5UTR inh = inhibitors of APP translation via 5'UTR reporter, primary screen, APP 5'UTR luciferase, SH-SY5Y cells. SH-SY5Y APP 5'UTR-luciferase reporter, luminescence. AID 1285, 2008. actives 0.82% (n = 190,000). inhibition, % at 2 µM;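 active means inhibition above a set limit, derived from the sample mean plus 3 SD, cut at about 45% in these data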
# IEC-6 tox confirm = cytotoxic compounds in IEC-6 epithelial cells, confirmation, cytotoxicity control, cell-based, luminescence; actives 63% (n = 1,900); inhibition, % at 5 µM; shares compounds with IEC-6 tox; IEC-6 rat intestinal epithelial viability; AID 1907, 2009
# Hits are given with their value; i = inactive; nt = not tested or not shown. Unless noted, no stated cut-off is given here; in the data, active means inhibition above about 22%; inactive means the rest.
SMILES,IEC-6 tox,b-catenin transl,BaF3 parental,Ba/F3 V617F tox,MT stabilizer,APP 5UTR inh,IEC-6 tox confirm
Cc1ccc(N(C(=O)c2snc(C(N)=O)c2N)C(C(=O)NC2CCCC2)c2ccco2)cc1 (stereo not given),i,nt,nt,nt,nt,nt,nt
COc1cccc(N2CCN(C(=O)c3ccc(CS(=O)Cc4ccc(C)cc4)o3)CC2)c1 (stereo not given),i,nt,nt,nt,nt,nt,nt
COc1ccc(COc2cc(-c3cccc(OC)c3)nc3ccc(NC(=O)c4ccc(N(C)C)cc4)cc23)cc1,49,nt,75,76,20,i,i
COc1ccc(CNC(=O)c2cccnc2)cc1,i,nt,nt,nt,nt,nt,nt
C=CCN=c1scc(-c2ccc3c(c2)NC(=O)CO3)n1/N=C(\C)c1ccccn1,41,i,91,100,i,52,31
C=CCNC(=O)/C(C#N)=C\c1cc(Cl)c(O)c(OCC)c1,i,i,i,i,i,i,nt
O=C(Nc1ccc(Oc2ccc(NC(=O)Nc3ccccc3Cl)cc2)cc1)Nc1ccccc1Cl,i,i,i,i,nt,nt,i
N#Cc1c(-c2ccccc2)cc(-c2cccs2)nc1SCC(=O)O,i,nt,nt,nt,nt,nt,nt
Cc1ccc(NC(=O)c2ccc(Cl)cc2[N+](=O)[O-])nc1,38,i,64,74,36,i,49
Cc1ccc(C(C[N+](=O)[O-])Sc2ccc(N)cc2)cc1 (stereo not given),i,i,i,i,nt,nt,nt
CC(NC(=O)CN(C)Cc1nc2ccccc2c(=O)[nH]1)c1ccccc1 (stereo not given),i,nt,i,i,i,i,nt
CCn1ncc(C2=NOC(C(=O)NCc3ccc(OC)cc3)C2)c1C (stereo not given),22,147,i,i,18,i,i
COc1cccc(C2CC(=O)Nc3cc(OC)c(OC)cc32)c1 (stereo not given),i,nt,nt,nt,nt,nt,nt
CCCCCCCCCCOC(=O)Cn1c(COc2ccccc2C)[n+](C)c2ccccc21,i,nt,nt,nt,nt,nt,nt
CC1(C)N=C(N)N=C(N)N1c1cccc(C(=O)O)c1,37,i,i,i,i,i,i
COc1cccc(N2CC(=O)N(c3cccc(OC)c3)CC2=O)c1,i,i,i,i,i,i,nt
Nc1ccccc1C(=O)NNC1=C(C(=O)C(F)(F)F)CCC1,34,i,i,i,nt,nt,i
Oc1c(C(Nc2cccc(C(F)(F)F)c2)c2cccnc2)ccc2cccnc12 (stereo not given),i,i,i,i,i,i,nt
CCn1c2ccccc2c2cc(NC(=O)c3cc(OC)c(OC)c(OC)c3)ccc21,92,i,86,87,23,i,89
O=C(NCc1cccs1)C1CCCN1C(=O)Nc1ccccc1Cl (stereo not given),i,nt,nt,nt,nt,nt,nt
CCN1CCS/C1=C\C=C\C1=[N+](CC)CCS1,37,i,90,101,i,i,31
O=C(Nc1cccnc1)c1ccc(Cl)c(S(=O)(=O)N2CCCCCC2)c1,i,i,i,i,i,i,nt
CC12CC3(C)CC(C)(C1)CC(C(=O)NCCc1ccc(S(N)(=O)=O)cc1)(C2)C3,i,nt,nt,nt,nt,nt,nt
O=[N+]([O-])c1ccc(Oc2ccc(Oc3ccc(C(F)(F)F)cn3)cc2)nc1,i,i,i,i,nt,nt,nt
CCN1CCN(S(=O)(=O)c2ccc(C(=O)Nc3sc4c(c3C(N)=O)CCN(CC)C4)cc2)CC1,i,nt,nt,nt,nt,nt,nt
SMILES,IEC-6 tox,b-catenin transl,BaF3 parental,Ba/F3 V617F tox,MT stabilizer,APP 5UTR inh,IEC-6 tox confirm
COc1ccc(N2C(N)=NC(N)=NC2(C)C)cc1,53,i,99,98,i,i,i
Cc1cc(C(=O)NNc2ccc(Cl)cc2)no1,45,i,i,i,nt,nt,i
CCOc1ccc(NS(=O)(=O)c2cc(C(=O)N3CCN(C(C)=O)CC3)ccc2Cl)cc1,i,nt,nt,nt,nt,nt,nt
CCOc1cc(CNCCc2ccc(S(N)(=O)=O)cc2)ccc1OCc1ccc(Cl)cc1,24,i,i,i,i,i,i
NCCCNc1nc(N)c([N+](=O)[O-])c(NC2CCCCC2)n1,46,nt,nt,nt,nt,nt,43
COc1ccnc(N=CNOCc2cccc(Cl)c2Cl)c1C#N,i,nt,i,i,i,i,nt
O=C(O)c1cc(S(=O)(=O)N2CCN(C(=O)c3ccco3)CC2)c(Cl)cc1Cl,i,nt,nt,nt,nt,nt,nt
Cc1onc(-c2ccccc2Cl)c1C(=O)NC(=S)Nc1ccc(C(C)C)cc1,22,i,63,58,nt,nt,i
Cc1cc2c(NC3CCCCC3)ncnc2s1,i,nt,nt,nt,nt,nt,nt
CCOc1ccc(-c2cnc(NCc3cccc4ccccc34)n2CCOC)cc1,i,nt,nt,nt,nt,nt,nt
COc1cccc(N2CCN(C(=O)c3ccc(CS(=O)c4ccc(C)cc4)o3)CC2)c1 (stereo not given),85,nt,nt,nt,nt,nt,59
O=C(Nc1ccc(N2CCN(C(=O)c3ccccc3)CC2)cc1)c1ccc2c(c1)OCO2,26,i,70,72,i,i,i
O=C(Nc1ccc(-c2nc3ccc(NC(=O)c4cccs4)cc3[nH]2)cc1)c1cccs1,53,i,102,98,i,i,43
CCCCC(=O)NC(c1ccccc1)c1ccc2cccnc2c1O (stereo not given),24,nt,nt,nt,nt,nt,54
Cc1cc(C)n(CCC(=O)N/N=C/c2ccc(O)cc2)n1,i,i,i,i,i,i,nt
COc1cc2c(cc1OC)C(COc1ccc(C(C)C)cc1)NCC2 (stereo not given),i,nt,nt,nt,nt,nt,nt
COc1cccc(N2CCN(C(=O)c3ccc(CS(=O)c4ccc(Cl)cc4)o3)CC2)c1 (stereo not given),81,nt,nt,nt,nt,nt,57
CC(=O)c1c2c3c(cccc3n(C)c1=O)C(=O)c1ccccc1-2,i,nt,nt,nt,nt,nt,nt
Cc1ccccc1Cn1nnc(-c2ccc(F)cc2)n1,i,nt,nt,nt,nt,nt,nt
COC(C[C@@H]1O[C@@H]1[C@H](O)[C@@H](C)OCc1ccccc1)OC,i,nt,nt,nt,nt,nt,nt
CC(=O)Nc1ccccc1OCC(=O)c1cc(C)n(Cc2cccs2)c1C,26,nt,82,62,i,i,i
CCc1nnc(NC(=O)c2nc(S(=O)(=O)Cc3cccc(C)c3)ncc2Cl)s1,41,nt,nt,nt,nt,nt,i
CCCCOc1ccc(C(O)C(CN2CCCCC2)c2ccccc2)cc1 (stereo not given),i,i,i,i,i,i,nt
COc1ccc2c(c1)sc(N)[n+]2Cc1cc(C)cc2cccnc12,80,114,79,82,15,95,63
COc1cc(C(=O)Nc2ccc3c(c2)ncn3C)cc(OC)c1OC,55,nt,nt,nt,nt,nt,34
CCOc1ccccc1NC(=O)c1nc(S(=O)(=O)Cc2cccc(C)c2)ncc1Cl,73,nt,nt,nt,nt,nt,30
Cc1nc2ccccc2n1CC(O)COc1ccc(Br)cc1 (stereo not given),i,i,i,i,i,i,nt
O=C(Nc1c(C(=O)N2CCOCC2)oc2ccccc12)c1ccccc1Cl,i,nt,nt,nt,nt,nt,nt
COc1cc(OC)cc(C(=O)NCC(=O)Nc2ccc(-c3ccccc3)cc2)c1,30,nt,nt,nt,nt,nt,i
